Reference: ChEMBL document CHEMBL3352198, “Design, synthesis, biological evaluation of substituted benzofurans as DNA gyraseB inhibitors of Mycobacterium tuberculosis” (Bioorg Med Chem, 2014)
≈ marks a conversion by molar mass, not a printed value. Calls of active or inactive are those of the source. The rule behind the calls is not given here.

Legend:
DNA gyrase subunit B = DNA gyrase subunit B (Mycobacterium smegmatis, UniProt P0C559); experiment: Inhibition of 6-His-tagged Mycobacterium smegmatis GyrB expressed in Escherichia coli BL21 (DE3) pLysS cells incubated for 100 mins in presence of ATP by malachite green dye based ATP assay; design: species or system Mycolicibacterium smegmatis
Chain of DNA gyrase subunit B (P0C559 whole entry): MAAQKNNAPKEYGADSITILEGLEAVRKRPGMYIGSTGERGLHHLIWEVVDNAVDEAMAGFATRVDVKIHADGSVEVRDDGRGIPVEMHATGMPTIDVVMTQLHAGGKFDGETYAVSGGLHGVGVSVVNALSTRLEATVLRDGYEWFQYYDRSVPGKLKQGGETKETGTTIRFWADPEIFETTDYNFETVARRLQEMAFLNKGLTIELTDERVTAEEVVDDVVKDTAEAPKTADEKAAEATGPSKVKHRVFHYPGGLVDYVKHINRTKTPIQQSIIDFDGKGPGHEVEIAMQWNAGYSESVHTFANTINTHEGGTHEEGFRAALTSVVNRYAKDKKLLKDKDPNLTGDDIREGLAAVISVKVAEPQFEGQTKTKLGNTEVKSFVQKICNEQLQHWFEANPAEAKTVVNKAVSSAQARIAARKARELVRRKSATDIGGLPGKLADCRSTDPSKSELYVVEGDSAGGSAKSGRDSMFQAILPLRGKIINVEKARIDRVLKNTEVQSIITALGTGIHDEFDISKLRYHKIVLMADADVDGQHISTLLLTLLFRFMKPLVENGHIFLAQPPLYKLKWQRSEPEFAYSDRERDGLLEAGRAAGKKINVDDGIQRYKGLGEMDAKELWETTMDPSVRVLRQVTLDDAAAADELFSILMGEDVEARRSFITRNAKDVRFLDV

[1] = target: DNA gyrase subunit A/DNA gyrase subunit B (Mycobacterium tuberculosis (strain ATCC 25618 / H37Rv), UniProt P9WG45+P9WG47); experiment: Inhibition of Mycobacterium tuberculosis DNA gyrase supercoiling activity using relaxed pBR322 substrate incubated for 30 mins by ethidium bromide staining method
Chain of DNA gyrase subunit A/DNA gyrase subunit B (P9WG45 whole entry): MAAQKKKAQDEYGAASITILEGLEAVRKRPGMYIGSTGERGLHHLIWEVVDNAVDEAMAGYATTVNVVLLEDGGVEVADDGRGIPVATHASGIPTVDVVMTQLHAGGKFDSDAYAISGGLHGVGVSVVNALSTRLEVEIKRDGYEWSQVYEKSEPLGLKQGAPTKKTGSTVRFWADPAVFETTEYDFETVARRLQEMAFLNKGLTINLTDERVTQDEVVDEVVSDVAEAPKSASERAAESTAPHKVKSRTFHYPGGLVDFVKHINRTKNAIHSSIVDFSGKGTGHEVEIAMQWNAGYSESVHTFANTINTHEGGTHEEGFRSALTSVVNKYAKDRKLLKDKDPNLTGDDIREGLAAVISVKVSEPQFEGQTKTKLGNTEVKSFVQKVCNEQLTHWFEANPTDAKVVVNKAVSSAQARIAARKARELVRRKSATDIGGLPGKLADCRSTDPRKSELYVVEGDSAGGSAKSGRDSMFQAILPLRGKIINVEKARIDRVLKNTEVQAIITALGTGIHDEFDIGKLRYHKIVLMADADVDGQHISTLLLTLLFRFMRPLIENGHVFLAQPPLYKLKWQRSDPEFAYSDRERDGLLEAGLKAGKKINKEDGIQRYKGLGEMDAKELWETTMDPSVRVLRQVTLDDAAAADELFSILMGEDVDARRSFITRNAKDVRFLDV
Chain of DNA gyrase subunit A/DNA gyrase subunit B (P9WG47 whole entry): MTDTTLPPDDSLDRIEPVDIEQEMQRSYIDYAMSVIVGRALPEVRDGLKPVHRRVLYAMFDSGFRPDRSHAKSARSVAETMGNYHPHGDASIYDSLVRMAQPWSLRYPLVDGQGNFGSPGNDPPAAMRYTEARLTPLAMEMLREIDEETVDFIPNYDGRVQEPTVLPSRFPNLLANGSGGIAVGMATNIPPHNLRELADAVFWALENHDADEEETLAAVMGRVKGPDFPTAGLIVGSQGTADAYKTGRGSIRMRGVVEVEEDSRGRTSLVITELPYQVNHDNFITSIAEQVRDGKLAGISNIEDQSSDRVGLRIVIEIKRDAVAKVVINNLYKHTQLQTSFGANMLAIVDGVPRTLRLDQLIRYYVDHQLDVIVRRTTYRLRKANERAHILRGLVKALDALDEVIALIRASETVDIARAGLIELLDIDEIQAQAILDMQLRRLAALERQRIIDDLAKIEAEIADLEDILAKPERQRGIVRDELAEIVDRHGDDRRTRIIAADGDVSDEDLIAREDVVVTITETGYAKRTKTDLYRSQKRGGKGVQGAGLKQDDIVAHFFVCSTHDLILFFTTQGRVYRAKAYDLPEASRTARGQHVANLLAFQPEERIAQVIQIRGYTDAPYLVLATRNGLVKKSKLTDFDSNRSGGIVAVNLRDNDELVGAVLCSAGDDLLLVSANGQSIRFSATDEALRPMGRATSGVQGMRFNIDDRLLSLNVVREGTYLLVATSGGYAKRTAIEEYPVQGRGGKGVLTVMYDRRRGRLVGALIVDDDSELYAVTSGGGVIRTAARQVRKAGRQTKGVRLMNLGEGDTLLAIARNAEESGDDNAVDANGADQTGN

[2] = system: Mycobacterium tuberculosis; experiment: Antibacterial activity against Mycobacterium tuberculosis H37Rv after 7 days by microplate alamar blue assay method; assay type: functional; conditions: 168 h
Procedure, shortened: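 Mtb H37Rv inoculum taken from fresh LJ medium, resuspended in 7H9-S (7H9, 0.1% casitone, 0.5% glycerol, OADC), adjusted to McFarland No. 1 and diluted 1:20. Two-fold serial drug dilutions in 7H9-S, with growth and sterile controls. Incubated 7 days at 37 °C, alamar blue added, reincubated overnight. MIC taken as lowest concentration preventing the blue-to-pink colour change.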

[3] = Cytotoxicity against mouse RAW264.7 cells assessed as inhibition of cell viability at 100 uM after 48 hrs by MTT assay; assay type: cell-based; conditions: read-out: INH
Procedure, shortened: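 RAW 264.7 mouse macrophages, 5 × 10^5 cells per well, exposed to compounds at 37 °C, 5% CO2 for 48 h. MTT added about 4 h before the end, then supernatant removed and DMSO added. Absorbance read at 560 nm against blank, triplicate wells per concentration, result expressed as % inhibition.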

[4] = target: DNA gyrase subunit B (Staphylococcus aureus) (UniProt P0A0K8); experiment: Inhibition of Staphylococcus aureus GyrB at 50 uM
Chain of DNA gyrase subunit B (Staphylococcus aureus) (P0A0K8 2-644 limits assumed): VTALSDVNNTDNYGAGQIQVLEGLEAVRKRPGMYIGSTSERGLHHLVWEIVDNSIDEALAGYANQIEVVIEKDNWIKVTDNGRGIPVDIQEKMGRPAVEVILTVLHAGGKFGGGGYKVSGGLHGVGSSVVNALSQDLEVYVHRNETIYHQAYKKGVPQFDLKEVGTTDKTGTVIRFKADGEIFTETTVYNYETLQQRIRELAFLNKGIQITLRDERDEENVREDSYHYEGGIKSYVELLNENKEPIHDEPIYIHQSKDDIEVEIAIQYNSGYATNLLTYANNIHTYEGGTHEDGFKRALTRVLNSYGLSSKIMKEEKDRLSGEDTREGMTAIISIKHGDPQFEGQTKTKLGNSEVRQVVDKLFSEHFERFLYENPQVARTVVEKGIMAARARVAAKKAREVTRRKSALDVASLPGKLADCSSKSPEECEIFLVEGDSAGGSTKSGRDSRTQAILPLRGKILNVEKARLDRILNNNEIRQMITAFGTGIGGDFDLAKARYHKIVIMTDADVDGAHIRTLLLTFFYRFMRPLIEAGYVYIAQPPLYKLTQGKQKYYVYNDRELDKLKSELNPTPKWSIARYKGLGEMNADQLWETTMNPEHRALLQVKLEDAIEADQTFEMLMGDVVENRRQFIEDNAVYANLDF

[5] = target: DNA gyrase subunit B (Escherichia coli) (UniProt P0AES6); experiment: Inhibition of Escherichia coli GyrB at 50 uM
[6] = target: DNA gyrase subunit B (Mycobacterium smegmatis) (UniProt P0C559); conditions: Mycolicibacterium smegmatis
Chain of DNA gyrase subunit B (Mycobacterium smegmatis) (P0C559 2-675 limits assumed): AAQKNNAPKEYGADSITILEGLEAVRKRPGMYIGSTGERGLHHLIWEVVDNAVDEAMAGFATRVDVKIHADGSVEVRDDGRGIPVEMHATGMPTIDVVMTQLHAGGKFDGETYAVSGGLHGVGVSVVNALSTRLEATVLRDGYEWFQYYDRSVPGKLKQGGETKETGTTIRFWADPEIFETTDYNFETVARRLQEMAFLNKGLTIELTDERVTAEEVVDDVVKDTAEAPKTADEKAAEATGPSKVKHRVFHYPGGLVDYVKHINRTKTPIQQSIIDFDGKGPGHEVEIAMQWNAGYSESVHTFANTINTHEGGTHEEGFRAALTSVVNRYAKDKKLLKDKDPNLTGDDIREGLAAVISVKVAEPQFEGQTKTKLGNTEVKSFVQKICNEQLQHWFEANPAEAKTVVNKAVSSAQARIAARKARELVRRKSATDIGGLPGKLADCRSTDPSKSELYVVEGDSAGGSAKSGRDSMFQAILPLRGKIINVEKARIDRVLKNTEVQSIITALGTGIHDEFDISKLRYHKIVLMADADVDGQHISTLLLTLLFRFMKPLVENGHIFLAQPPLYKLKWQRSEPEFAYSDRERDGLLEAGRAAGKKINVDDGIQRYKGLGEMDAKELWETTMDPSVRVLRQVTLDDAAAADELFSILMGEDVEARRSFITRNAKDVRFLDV

CCOC(=O)c1cc2cc(N3CCN(C(=O)COc4ccccc4)CC3)ccc2o1
IC50 (DNA gyrase subunit B): 3.97 µM
IC50 [1]: 1.14 µM
MIC [2]: 9.35 µM (≈ 3.82 µg/mL)
cytotoxicity at 48 h, 100 µM [3]: 7.65%

CCOC(=O)c1cc2cc(N3CCN(C(=O)Cc4ccc(Br)cc4)CC3)ccc2o1
IC50 (DNA gyrase subunit B): 16.6 µM
IC50 [1]: 5.2 µM
MIC [2]: 19.8 µM (≈ 9.33 µg/mL)
cytotoxicity at 48 h, 100 µM [3]: 53%

CCOC(=O)c1sc(-c2ccccc2)nc1N1CCC(NCc2ccc(F)cc2)CC1
MIC [2]: 28.4 µM (≈ 12.5 µg/mL)

CCOC(=O)c1cc2cc(N3CCN(C(=O)Cc4ccc(F)cc4)CC3)ccc2o1
IC50 (DNA gyrase subunit B): 38.4 µM
IC50 [1]: 26.9 µM
MIC [2]: 40.2 µM (≈ 16.5 µg/mL)
cytotoxicity at 48 h, 100 µM [3]: 30.4%

CCOC(=O)c1cc2cc(N3CCN(C(=O)c4c(Cl)cccc4Cl)CC3)ccc2o1
IC50 (DNA gyrase subunit B): 10.7 µM
IC50 [1]: 3.1 µM
MIC [2]: 10 µM (≈ 4.49 µg/mL)
cytotoxicity at 48 h, 100 µM [3]: 6.98%

CC[C@@H](CO)NCCN[C@@H](CC)CO [ETHAMBUTOL]
MIC [2]: 9.84 µM (≈ 2.01 µg/mL)

CCOC(=O)c1cc2cc(N3CCN(C(=O)Cc4c(F)cc(F)cc4F)CC3)ccc2o1
IC50 (DNA gyrase subunit B): 12.4 µM
IC50 [1]: 6.1 µM
MIC [2]: 17.1 µM (≈ 7.61 µg/mL)
cytotoxicity at 48 h, 100 µM [3]: 14%

CCOC(=O)c1cc2cc(N3CCN(C(=O)C4CCN(C(=O)OC(C)(C)C)CC4)CC3)ccc2o1
IC50 (DNA gyrase subunit B): 3.2 µM
IC50 [1]: 0.81 µM
MIC [2]: 9.18 µM (≈ 4.46 µg/mL)
cytotoxicity at 48 h, 100 µM [3]: 3.21%
inhibition [4]: inactive
inhibition [5]: inactive
ΔTm [6]: 2.7 °C

CCOC(=O)c1cc2cc(N3CCN(C(=O)Cc4ccc(OC)cc4)CC3)ccc2o1
IC50 (DNA gyrase subunit B): 10.2 µM
IC50 [1]: 7.4 µM
MIC [2]: 18.2 µM (≈ 7.68 µg/mL)
cytotoxicity at 48 h, 100 µM [3]: 7.39%

CCOC(=O)c1cc2cc(N3CCN(C(=O)c4ccc(C5CCOCC5)cc4)CC3)ccc2o1
IC50 (DNA gyrase subunit B): 6.7 µM
IC50 [1]: 0.91 µM
MIC [2]: 9.8 µM (≈ 4.53 µg/mL)
cytotoxicity at 48 h, 100 µM [3]: 6.75%

CCOC(=O)c1cc2cc(N3CCN(C(=O)C4Cc5ccccc5N4)CC3)ccc2o1 (stereo unspecified)
IC50 (DNA gyrase subunit B): 3.89 µM
IC50 [1]: 0.84 µM
MIC [2]: 9.23 µM (≈ 3.87 µg/mL)
cytotoxicity at 48 h, 100 µM [3]: 29.8%

COc1c(N2C[C@@H]3CCCN[C@@H]3C2)c(F)cc2c(=O)c(C(=O)O)cn(C3CC3)c12 [MOXIFLOXACIN]
IC50 (DNA gyrase subunit B): > 50 µM
MIC [2]: 8.6 µM (≈ 3.45 µg/mL)

CCOC(=O)c1cc2cc(N3CCN(C(=O)Cc4ccc(Cl)cc4)CC3)ccc2o1
IC50 (DNA gyrase subunit B): 14.5 µM
IC50 [1]: 8.9 µM
MIC [2]: 20.2 µM (≈ 8.63 µg/mL)
cytotoxicity at 48 h, 100 µM [3]: 29.2%

CCOC(=O)c1cc2cc(N3CCN(C(=O)c4ccco4)CC3)ccc2o1
IC50 (DNA gyrase subunit B): 37.3 µM
IC50 [1]: 24.4 µM
MIC [2]: 43.6 µM (≈ 16.1 µg/mL)
cytotoxicity at 48 h, 100 µM [3]: 17%

CCOC(=O)c1cc2cc(N3CCN(C(=O)c4ccccc4C(F)(F)F)CC3)ccc2o1
IC50 (DNA gyrase subunit B): 36.9 µM
IC50 [1]: 26.3 µM
MIC [2]: 38.4 µM (≈ 17.2 µg/mL)
cytotoxicity at 48 h, 100 µM [3]: 14%

CCOC(=O)c1cc2cc(N3CCN(C(=O)c4c(F)cccc4F)CC3)ccc2o1
IC50 (DNA gyrase subunit B): 6.21 µM
IC50 [1]: 2.9 µM
MIC [2]: 11.6 µM (≈ 4.81 µg/mL)
cytotoxicity at 48 h, 100 µM [3]: 7.54%

CCOC(=O)c1cc2cc(N3CCN(C(=O)c4ccccc4OC(F)(F)F)CC3)ccc2o1
IC50 (DNA gyrase subunit B): 29.2 µM
IC50 [1]: 15.6 µM
MIC [2]: 30.2 µM (≈ 14 µg/mL)
cytotoxicity at 48 h, 100 µM [3]: 27%

CCOC(=O)c1cc2cc(N3CCN(C(=O)CC(C)C)CC3)ccc2o1
IC50 (DNA gyrase subunit B): 41.1 µM
IC50 [1]: 29.1 µM
MIC [2]: 32.1 µM (≈ 11.5 µg/mL)
cytotoxicity at 48 h, 100 µM [3]: 8.71%

CCOC(=O)c1cc2cc(N3CCN(C(=O)c4cccc(OC)c4)CC3)ccc2o1
IC50 (DNA gyrase subunit B): 5.01 µM
IC50 [1]: 2.52 µM
MIC [2]: 9.67 µM (≈ 3.95 µg/mL)
cytotoxicity at 48 h, 100 µM [3]: 15.3%

CO[C@@H]1[C@@H](OC(N)=O)[C@@H](O)[C@H](Oc2ccc3c(O)c(NC(=O)c4ccc(O)c(CC=C(C)C)c4)c(=O)oc3c2C)OC1(C)C [NOVOBIOCIN]
MIC [2]: > 200 µM
cytotoxicity at 48 h, 100 µM [3]: 19.4%

CCOC(=O)c1cc2cc(N3CCN(C(=O)c4cccc5ccccc45)CC3)ccc2o1
IC50 (DNA gyrase subunit B): 9.08 µM
IC50 [1]: 3.6 µM
MIC [2]: 13.2 µM (≈ 5.64 µg/mL)
cytotoxicity at 48 h, 100 µM [3]: 3.64%

CCOC(=O)c1cc2cc(N3CCN(C(=O)c4cccnc4Cl)CC3)ccc2o1
IC50 (DNA gyrase subunit B): 7.94 µM
IC50 [1]: 1.5 µM
MIC [2]: 11 µM (≈ 4.54 µg/mL)
cytotoxicity at 48 h, 100 µM [3]: 7.55%

CCOC(=O)c1cc2cc(N3CCN(C(=O)CC4CCCCC4)CC3)ccc2o1
IC50 (DNA gyrase subunit B): 36.3 µM
IC50 [1]: 25.2 µM
MIC [2]: 38.4 µM (≈ 15.3 µg/mL)
cytotoxicity at 48 h, 100 µM [3]: 31.4%

NNC(=O)c1ccncc1 [ISONIAZID]
MIC [2]: 0.66 µM (≈ 0.0905 µg/mL)

CCOC(=O)c1cc2cc(N3CCN(C(=O)Cc4ccccc4)CC3)ccc2o1
IC50 (DNA gyrase subunit B): 9.2 µM
IC50 [1]: 6.81 µM
MIC [2]: 12.3 µM (≈ 4.84 µg/mL)
cytotoxicity at 48 h, 100 µM [3]: 15.1%

CCOC(=O)c1cc2cc(N3CCN(C(=O)c4ncccc4C(F)(F)F)CC3)ccc2o1
IC50 (DNA gyrase subunit B): 23.4 µM
IC50 [1]: 7.81 µM
MIC [2]: 26.7 µM (≈ 11.9 µg/mL)
cytotoxicity at 48 h, 100 µM [3]: 14%

CCOC(=O)c1cc2cc(N3CCN(C(=O)c4nccnc4Cl)CC3)ccc2o1
IC50 (DNA gyrase subunit B): 12.7 µM
IC50 [1]: 3.12 µM
MIC [2]: 13.9 µM (≈ 5.77 µg/mL)
cytotoxicity at 48 h, 100 µM [3]: 30.1%

CCOC(=O)c1cc2cc(N3CCN(C(=O)c4c(F)cc(OC)cc4F)CC3)ccc2o1
IC50 (DNA gyrase subunit B): 24.2 µM
IC50 [1]: 9.8 µM
MIC [2]: 25.4 µM (≈ 11.3 µg/mL)
cytotoxicity at 48 h, 100 µM [3]: 7.03%

CCOC(=O)c1cc2cc(N3CCN(C(=O)c4ccc(C(F)(F)F)cc4)CC3)ccc2o1
IC50 (DNA gyrase subunit B): 52.1 µM
IC50 [1]: 45.1 µM
MIC [2]: 54 µM (≈ 24.1 µg/mL)
cytotoxicity at 48 h, 100 µM [3]: 3.5%

CCOC(=O)c1cc2cc(N3CCN(C(=O)CCc4ccc(F)cc4)CC3)ccc2o1
IC50 (DNA gyrase subunit B): 6.14 µM
IC50 [1]: 3.13 µM
MIC [2]: 9.57 µM (≈ 4.06 µg/mL)
cytotoxicity at 48 h, 100 µM [3]: 14.7%

CC1COc2c(N3CCN(C)CC3)c(F)cc3c(=O)c(C(=O)O)cn1c23 (stereo unspecified) [OFLOXACIN]
MIC [2]: 2.16 µM (≈ 0.781 µg/mL)
